Laboratory results: ChEMBL document CHEMBL1122917, “Vinblastin-23-oyl amino acid derivatives: chemistry, physicochemical data, toxicity, and antitumor activities against P388 and L1210 leukemias” (J Med Chem, 1985)

Key:
Format in all cases: functional
[1] = system: Mus musculus; assay: Number of survivors of DBA2 mice on 60th day after inoculation with L1210 leukemia cell line intraperitoneally at a dose of 70 mg/kg/day; 0/10; settings: route intraperitoneal
[2] = system: Mus musculus; assay: Number of survivors of DBA2 mice on 60th day after inoculation with L1210 leukemia cell line intraperitoneally at a dose of 75 mg/kg/day; 0/10; settings: route intraperitoneal
[3] = system: Mus musculus; assay: Percent increase in life span of DBA2 mice after inoculation with L1210 leukemia intravenously at a dose of 55 mg/lg per day
[4] = system: Mus musculus; assay: Percent increase in life span of DBA2 mice after inoculation with L1210 leukemia intravenously at a dose of 60 mg/kg per day; settings: route intravenous
How it was run: (§1)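 Female DBA2 mice inoculated iv on day 0 with 10^4 L1210 cells; drugs given iv as sulfate salts in physiological saline, mostly once on day 1. %ILS from all deaths and survivors as (T/C × 100) − 100; survivors scored on days 30 and 60.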

[5] = system: Mus musculus; assay: Percent increase in life span of DBA2 mice after inoculation with L1210 leukemia intravenously at a dose of 65 mg/kg per day; settings: route intravenous; how it was run: as §1
[6] = system: Mus musculus; assay: Percent increase in life span of DBA2 mice after inoculation with L1210 leukemia intravenously at a dose of 70 mg/kg per day; settings: route intravenous; how it was run: as §1
[7] = system: Mus musculus; assay: Percent increase in life span of DBA2 mice after inoculation with L1210 leukemia intravenously at a dose of 75 mg/kg per day; settings: route intravenous
[8] = system: Mus musculus; assay: Number of survivors on 60th day at dose 55 mg/kg/day in 10 mice implanted with P388 leukemia cell line
[9] = system: Mus musculus; assay: Number of survivors on 60th day at dose 60 mg/kg/day in 10 mice implanted with P388 leukemia cell line
How it was run: (§2)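 Female DBA2 mice inoculated iv on day 0 with 10^4 P388 cells; single iv treatment on day 1 with drug as sulfate salt in physiological saline. Survival followed; %ILS from all deaths and survivors as (T/C × 100) − 100, maximal MST 30 days; survivors counted on days 30 and 60. Most experiments confirmed three times.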

[10] = system: Mus musculus; assay: Percent increase in life span at dose 75 mg/kg/day in 10 mice implanted with P388 leukemia cell line
[11] = system: Mus musculus; assay: Number of survivors of DBA2 mice on 30th day after inoculation with L1210 leukemia cell line intravenously at a dose of 55 mg/kg/day; 0/10; settings: route intravenous
[12] = system: Mus musculus; assay: Number of survivors of DBA2 mice on 30th day after inoculation with L1210 leukemia cell line intravenously at a dose of 60 mg/kg/day; 0/10; settings: route intravenous
[13] = system: Mus musculus; assay: Number of survivors of DBA2 mice on 30th day after inoculation with L1210 leukemia cell line intravenously at a dose of 65 mg/kg/day; 0/10; settings: route intravenous
[14] = system: Mus musculus; assay: Number of survivors of DBA2 mice on 30th day after inoculation with L1210 leukemia cell line intravenously at a dose of 70 mg/kg/day; 0/10; settings: route intravenous
[15] = system: Mus musculus; assay: Number of survivors of DBA2 mice on 30th day after inoculation with L1210 leukemia cell line intravenously at a dose of 75 mg/kg/day; 0/10; settings: route intravenous
[16] = system: Mus musculus; assay: Number of survivors on 60th day at dose 50 mg/kg/day in 10 mice implanted with P388 leukemia cell line
[17] = system: Mus musculus; assay: Percent increase in life span at dose 80 mg/kg/day in 10 mice implanted with P388 leukemia cell line; how it was run: as §2
[18] = system: Mus musculus; assay: Percent increase in life span at dose 55 mg/kg/day in 10 mice implanted with P388 leukemia cell line; how it was run: as §2
[19] = system: Mus musculus; assay: Number of survivors on 60th day at dose 75 mg/kg/day in 10 mice implanted with P388 leukemia cell line
[20] = system: Mus musculus; assay: Number of survivors on 60th day at dose 80 mg/kg/day in 10 mice implanted with P388 leukemia cell line
[21] = system: Mus musculus; assay: Percent increase in life span at dose 60 mg/kg/day in 10 mice implanted with P388 leukemia cell line; how it was run: as §2
[22] = system: Mus musculus; assay: Number of survivors on 30th day at dose 50 mg/kg/day in 10 mice implanted with P388 leukemia cell line
[23] = system: Mus musculus; assay: Number of survivors on 30th day at dose 55 mg/kg/day in 10 mice implanted with P388 leukemia cell line
[24] = system: Mus musculus; assay: Number of survivors on 30th day at dose 60 mg/kg/day in 10 mice implanted with P388 leukemia cell line
[25] = system: Mus musculus; assay: Number of survivors of DBA2 mice on 60th day after inoculation with L1210 leukemia cell line intravenously at a dose of 55 mg/kg/day; 0/10; settings: route intravenous
[26] = system: Mus musculus; assay: Number of survivors of DBA2 mice on 60th day after inoculation with L1210 leukemia cell line intravenously at a dose of 60 mg/kg/day; 0/10; settings: route intravenous
[27] = system: Mus musculus; assay: Number of survivors of DBA2 mice on 60th day after inoculation with L1210 leukemia cell line intravenously at a dose of 65 mg/kg/day; 0/10; settings: route intravenous
[28] = system: Mus musculus; assay: Number of survivors on 30th day at dose 75 mg/kg/day in 10 mice implanted with P388 leukemia cell line
[29] = system: Mus musculus; assay: Number of survivors on 30th day at dose 80 mg/kg/day in 10 mice implanted with P388 leukemia cell line
[30] = system: Mus musculus; assay: Percent increase in life span at dose 50 mg/kg/day in 10 mice implanted with P388 leukemia cell line; how it was run: as §2

Compound: CCOC(=O)[C@H](Cc1ccccc1)NC(=O)[C@@]1(O)[C@H](O)[C@]2(CC)C=CCN3CC[C@@]4(c5cc([C@@]6(C(=O)OC)C[C@H]7C[N@](CCc8c6[nH]c6ccccc86)C[C@](O)(CC)C7)c(OC)cc5N(C)[C@@]14C)[C@@H]32
- Survivors [1]: 0
- Survivors [2]: 0
- ILS [3]: 0%
- ILS at 60 mg/kg/day [4]: 13.9%
- ILS at 65 mg/kg/day [5]: 3.5%
- ILS at 70 mg/kg/day [6]: 13%
- ILS at 75 mg/kg/day [7]: 25%
- Survivors [8]: 0
- Survivors [9]: 0
- ILS at 75 mg/kg/day [10]: 26.6%
- Survivors [11]: 0
- Survivors [12]: 0
- Survivors [13]: 0
- Survivors [14]: 0
- Survivors [15]: 0
- Survivors [16]: 1
- ILS at 80 mg/kg/day [17]: 41.7%
- ILS at 55 mg/kg/day [18]: 36.4%
- Survivors [19]: 0
- Survivors [20]: 0
- ILS at 60 mg/kg/day [21]: 13.3%
- Survivors [22]: 1
- Survivors [23]: 1
- Survivors [24]: 0
- Survivors [25]: 0
- Survivors [26]: 0
- Survivors [27]: 0
- Survivors [28]: 0
- Survivors [29]: 0
- ILS at 50 mg/kg/day [30]: 21.5%
